Bioassay records: PubChem, The Scripps Research Institute Molecular Screening Center
Sampled rows, rich in hits. Any-hit rate of the full collection: about 2.2%.
CHRM5 PAM: human M5 muscarinic receptor positive allosteric modulators, primary screen, CHO-K1 cells, Fluo-8 calcium fluorescence. Muscarinic acetylcholine receptor M5 (Homo sapiens), P08912. activation, % at 3 µM. 0.3% of 360,000 active. CHO-K1 hM5, ACh EC20 PAM; 0% = ACh EC20, 100% = ACh EC100. AID 624038, 2012;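 active = activation above the run cutoff, the mean activation of all test compounds plus 3 SD, cut at about 18% in these data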
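Probe or stimulus: acetylcholine, EC20 level; Assay system: human M5 receptor in CHO-K1 cells; Schedule: compound preincubation 140 s before EC20 acetylcholine addition; Technique: intracellular calcium via Fluo-8 fluorescence; Dosing: single-point, 3 µM nominal; Read-out basis: percent activation from peak-over-basal fluorescence ratio, scaled EC20-to-EC100 acetylcholine; Repeats: one well per compound, no replicates.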
M1 PAM: human M1 muscarinic receptor positive allosteric modulators, primary screen, CHO-K1 cells, Fluo-8 calcium fluorescence, 1536-well; Muscarinic acetylcholine receptor M1 (Homo sapiens), P11229; CHO-K1 hM1, ACh EC20; 0% = ACh EC20, 100% = maximal ACh; activation, % at 3 µM; 0.088% of 360,000 active; AID 588819, 2011; in the data active = activation above about 19%, passing the limit was not always enough
Target sequence (P11229 whole entry, looked up): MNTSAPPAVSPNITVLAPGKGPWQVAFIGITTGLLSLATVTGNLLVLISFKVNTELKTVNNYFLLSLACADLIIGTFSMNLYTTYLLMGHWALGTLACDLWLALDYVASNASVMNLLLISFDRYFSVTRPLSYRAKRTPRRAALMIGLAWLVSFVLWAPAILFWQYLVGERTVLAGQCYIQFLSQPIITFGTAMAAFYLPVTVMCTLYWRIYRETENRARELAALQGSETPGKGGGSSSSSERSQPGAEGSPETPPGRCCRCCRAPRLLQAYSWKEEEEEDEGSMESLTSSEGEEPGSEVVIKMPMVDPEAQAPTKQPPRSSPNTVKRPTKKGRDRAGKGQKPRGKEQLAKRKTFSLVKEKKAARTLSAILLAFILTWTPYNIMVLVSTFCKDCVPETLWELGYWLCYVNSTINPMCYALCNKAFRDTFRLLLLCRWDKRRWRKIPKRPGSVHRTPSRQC
CHRM1 agonist: human M1 muscarinic receptor agonists, primary screen, Fluo-8 calcium fluorescence, CHO-K1 cells, HTS; CHO-K1 hM1, agonist mode; 0% DMSO, 100% acetylcholine EC100; Muscarinic acetylcholine receptor M1 (Homo sapiens), P11229; 0.33% of 360,000 active; activation, % at 3 µM;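 active = activation above the run's mean compound activation plus 3 SD, cut at about 16% in these data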;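 note: peak over basal fluorescence ratio within a 140 s kinetic read after compound addition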
CHRM5 agonist: human M5 muscarinic receptor agonists, primary screen, CHO-K1 cells, Fluo-8 calcium fluorescence; Muscarinic acetylcholine receptor M5 (Homo sapiens), P08912; CHO-K1 hM5 cells; 0% DMSO wells, 100% maximal acetylcholine response; activation, % at 3 µM; 0.19% of 360,000 active; AID 624037, 2012;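 active = activation above the run's mean over test compounds plus 3 SD, cut at about 23% in these data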;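 note: signal is peak over basal fluorescence ratio across the kinetic read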
M1 antag: human M1 muscarinic receptor antagonists, primary screen, CHO-K1 cells, Fluo-8 calcium fluorescence, 1536-well; CHO-K1 hM1, ACh EC80 antagonist; inhibition, % at 3 µM; 1.3% of 360,000 active; AID 588852, 2011;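 active = percent inhibition above its own plate's cutoff, namely the mean of that plate's compound wells plus 3 SD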;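 note: peak over basal fluorescence ratio during 140 s after agonist addition; 0% = ACh EC80 plus DMSO and 100% = DMSO alone without agonist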
CHRM5 antagonist: human M5 muscarinic receptor antagonists, primary screen, CHO cells, Fluo-8 calcium fluorescence. CHO-hM5 cells, ACh EC80. inhibition, % at 3 µM. 0.59% of 360,000 active. AID 624040, 2012;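 active = inhibition above a per-plate cutoff, the mean of that plate's test compounds plus 3 SD, cut at about 27% in these data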;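 note: 0% = acetylcholine EC80 with DMSO and 100% = DMSO without agonist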
An asterisk follows results filed as active; · = no result given.

SMILES | CHRM5 PAM | M1 PAM | CHRM1 agonist | CHRM5 agonist | M1 antag | CHRM5 antagonist
O=S1c2ccccc2Sc2ccccc21 | -1 | 13 | -1 | -3 | -18 | 6
O=C(NC(c1cccnc1)C(F)(F)F)c1cc(COc2ccc3c(c2)CCCC3)on1 (stereo unspecified) | -10 | -9 | 2 | 5 | 42* | 29*
c1ccc(-c2ccc(OCCCNC3CCCC3)cc2)cc1 | -16 | -29 | 0 | 4 | 36* | 33*
COc1ccc(-c2nc3ccccn3c2Cl)cc1 | 7 | 12 | 0 | -5 | -5 | -5
CCOc1ccc(NS(=O)(=O)c2ccc(NC(=S)NC(=O)C(C)C)cc2)cc1 | 1 | -2 | 7 | 12 | 9 | 6
COc1ccc(CC(=O)NNC(=O)c2cc(Cl)ccc2OC)cc1 | -3 | 11 | 3 | 4 | -12 | 8
COc1ccc(CNC(=O)C(c2ccc(C)cc2)N(Cc2cccs2)C(=O)c2ccc3c(c2)OCCO3)cc1 (stereo unspecified) | -23 | -12 | 3 | 4 | 18 | 24
O=C(Nc1ccccc1)Nc1cccc(Cl)c1 | -17 | -14 | -2 | 9 | 27 | 23
Cc1ccc(NC(=S)NCCSc2ccc(Cl)cc2)cc1 | -33 | -26 | -6 | -15 | 56* | 17
CCNc1nc(=S)nc(NC(C)C)[nH]1 | 18* | 0 | -5 | 2 | -2 | -8
O=c1[nH]c(Cc2ccccn2)nc2scc(-c3ccc(Cl)cc3)c12 | 7 | 5 | 26* | 4 | -5 | -3
CC(C)CCC(C)NC(=O)CN1C(=O)NC(C)(c2ccc3ccccc3c2)C1=O (stereo unspecified) | -4 | 13 | 25* | 3 | -5 | -1
CN1CCS/C1=C/C=C1/SC(=S)N(Cc2ccccc2)C1=O | -4 | -8 | 12 | 16 | 25 | 13
CCCN(CCC)CCCNC(=S)Nc1ccc2nc3n(c(=O)c2c1)CCCCC3 | 1 | -4 | -9 | -3 | -7 | -2
COc1cc(C(=O)Nc2cnc(NC(=O)C(C)C)cc2C)cc(OC)c1OC | 6 | 0 | -2 | -5 | 6 | -1
CCOc1ccc(C(=O)NC2CC3CCCC(C2)N3Cc2ccccc2)cc1 (stereo unspecified) | 0 | -22 | -10 | -14 | 38* | 9
Cc1ccccc1OCCNCC(C)O (stereo unspecified) | 28* | -5 | 1 | 7 | 8 | 11
COCCN(C(=O)CCC(=O)Nc1ccccn1)C(C(=O)NCCC(C)C)c1ccc(C)cc1 (stereo unspecified) | 5 | 16 | 0 | -1 | -13 | 9
O=C(Nc1ccccc1N1CCN(C(=O)c2ccccc2)CC1)c1ccc(Cl)cc1 | -11 | -12 | -3 | 1 | 27 | 16
CCCCn1c(N)c(N(CCC(C)C)C(=O)CSc2nc3ccccc3n2C)c(=O)[nH]c1=O | 21* | 7 | -3 | -3 | -6 | -5
CC(=O)NC(C)(c1ccccc1)c1nc(-c2ccc(F)c(Cl)c2)cs1 (stereo unspecified) | -3 | 1 | -4 | -2 | -7 | 7
CCc1nc2ccc(C(=O)NCc3ccc(OC)cc3)cn2c1N(C)Cc1ccc(OC)cc1 | -13 | -18 | -8 | -3 | 15 | -1
CN(c1ccccc1)S(=O)(=O)c1ccc(NC(=O)c2ccccc2)cc1 | -10 | -9 | -3 | -2 | 13 | 9
O=S1(=O)N=C(Nc2ccc(O)cc2)c2ccccc21 | 21* | 11 | 4 | 5 | -3 | -8
CCCn1c(Oc2ccccc2)nc2c1c(=O)n(C)c(=O)n2C | 11 | 15 | -1 | 7 | -22 | -23
SMILES | CHRM5 PAM | M1 PAM | CHRM1 agonist | CHRM5 agonist | M1 antag | CHRM5 antagonist
O=C(c1ccccc1)C(Nc1ccccn1)c1ccccc1 (stereo unspecified) | -7 | -24 | -8 | -18 | 35* | 9
O=C(C1CCCC1)N1CCCC(Nc2ccc(F)cc2)C1 (stereo unspecified) | -2 | 3 | -5 | -2 | -4 | 1
Cc1ccc(NC(=O)CN2CCc3cc4c(cc3C2C)OCCCO4)cc1 (stereo unspecified) | -11 | -22 | -4 | -4 | 53* | 17
COc1ccc(C(=O)Nc2ccccc2N2CCN(C(=O)c3ccccc3)CC2)cc1Br | -6 | -14 | -5 | 1 | 35* | -3
CN(CCOc1ccc(Cl)cc1)Cc1cccc(S(=O)(=O)N(C)C)c1 | -5 | -7 | 32* | -2 | 16 | 16
O=C1NC(=S)S/C1=C\c1cc(Cl)cc(Cl)c1O | -41 | -13 | 40* | 193* | 36* | 30*
CC1(NC(=S)Nc2ccccc2)CCS(=O)(=O)C1 (stereo unspecified) | 7 | 14 | 0 | 6 | -9 | -11
O=C(Nc1cccc(C(=O)Nc2cccc(Br)c2)c1)c1ccccc1 | -27 | -8 | 3 | 8 | 0 | 30*
CC(C)C(=O)Nc1ccc2c(c1)nc(CCN1CCCCC1)n2C | 0 | 6 | -11 | -4 | -8 | 7
CC[C@@H]1Cc2[nH]c(=O)[nH]c(=O)c2[C@H](c2ccc(Cl)cc2)O1 | -6 | · | · | 2 | · | -6
CC(C)c1ccccc1OCCCN1CCCC1 | -22 | -26 | -10 | -24 | 42* | 19
CC(=O)Nc1ccc(S(=O)(=O)CCC#N)cc1 | 40* | 6 | 1 | -5 | 1 | 10
S=c1[nH]nc(-c2ccco2)n1-c1cccc2ccccc12 | 46* | 6 | 0 | 2 | -1 | 13
O=C(c1ccco1)N1CCN(C(c2ccccc2Cl)c2nnnn2Cc2ccco2)CC1 (stereo unspecified) | -45 | -16 | 2 | -3 | 29* | 10
CCCc1nnc(NC(=O)OCC)s1 | 0 | -4 | -7 | -2 | 9 | -13
